Screening results deposited in PubChem BioAssay by several laboratories.
This is a sample that favours compounds with a hit; in the whole collection about 1.4% have one here.
SUMO HTRF inh = blocks human SUMOylation mediated by UBC9 | P63279 | HTRF SUMOylation assay, SAE1/SAE2 + UBC9, in vitro | inhibition, % at 35 µM | hit rate 0.36% among 290,000; in the data active = inhibition above about 50%, passing the limit was not always enough
Target sequence (P63279 whole entry, looked up): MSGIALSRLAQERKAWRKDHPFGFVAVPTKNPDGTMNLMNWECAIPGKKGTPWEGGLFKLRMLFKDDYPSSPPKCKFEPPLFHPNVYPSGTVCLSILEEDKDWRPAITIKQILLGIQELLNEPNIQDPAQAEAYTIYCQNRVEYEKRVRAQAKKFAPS
CTSL1 counter = cathepsin L1 inhibition, PFM18AAP counter-screen; recombinant F. hepatica cathepsin L1, Z-Leu-Arg-MCA fluorescence; inhibition, % at 5.96 µM; hit rate 0.49% among 300,000;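 active = inhibition above the mean of all tested compounds plus 3 SD, set per screening campaign, cut at about 17% in these data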;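 also: 0% = plate median of test compound wells and 100% = 1 µM Z-Phe-Ala-diazomethylketone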
Neddylation inh = blocks human cullin neddylation. inhibition, % at 25 µM. P61081+Q13564. TR-FRET cullin neddylation, biochemical. hit rate 0.58% among 360,000; in the data active = inhibition above about 36%
UCH37 DUB inh = blocks the human deubiquitinase UCH37 | Q9Y5K5 | purified proteasome/UCH37, Ub-AMC cleavage fluorescence | inhibition, % (test concentration not listed) | hit rate 0.33% among 330,000;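 active = mean inhibition over replicate wells above about 20%, limit read from the data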;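 also: 0% = compound-free wells with enzyme and 100% = wells lacking proteasome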
Target sequence (Q9Y5K5 whole entry, looked up): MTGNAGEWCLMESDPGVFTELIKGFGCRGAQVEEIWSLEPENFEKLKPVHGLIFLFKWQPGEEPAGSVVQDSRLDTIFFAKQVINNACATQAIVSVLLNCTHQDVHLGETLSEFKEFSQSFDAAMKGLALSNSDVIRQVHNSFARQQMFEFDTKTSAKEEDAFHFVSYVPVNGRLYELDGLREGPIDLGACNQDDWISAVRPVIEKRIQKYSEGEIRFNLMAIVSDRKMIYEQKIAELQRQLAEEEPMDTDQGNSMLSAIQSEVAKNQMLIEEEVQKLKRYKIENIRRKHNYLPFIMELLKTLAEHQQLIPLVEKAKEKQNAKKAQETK
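Material: human UCH37 enzyme supplied as purified proteasome complex / Amount: 0.15 nM proteasome as dispensed / Buffer or medium: pH 7.4 Tris-HCl (50 mM) with ovalbumin, ATP-MgCl2, DTT / Times: preincubation 30 min, reaction 25 min, room temperature / Technique: AMC fluorescence from Ub-AMC cleavage, excitation 355 nm, emission 460 nm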
The depositor's hits bear a star.

`O=C(c1ccco1)N(CCC(c1ccccc1)c1ccco1)Cc1ccco1` (stereo not given) gave SUMO HTRF inh 25, CTSL1 counter 26*, Neddylation inh 3 and UCH37 DUB inh 3.
CN1CCN(C(=O)C2=C[C@@H](c3ccccc3)C[C@@H](OCc3ccc(CO)cc3)O2)CC1 was read as SUMO HTRF inh -10, CTSL1 counter 0, Neddylation inh -25 and UCH37 DUB inh 0.
For Cc1cccc(-n2c(=O)[nH]c3c(C(N)=O)nc(C(C)C)nc32)c1 the results were SUMO HTRF inh 7, CTSL1 counter 17*, Neddylation inh 31 and UCH37 DUB inh -48.
For CCCCCn1c(N)c(C#N)c2nc3ccccc3nc21 the results were SUMO HTRF inh 88*, CTSL1 counter 4 and UCH37 DUB inh -484.
For O=S(=O)(c1cnccc1N1CCN(N=Cc2ccc(Cl)cc2)CC1)N1CCCCC1 the results were UCH37 DUB inh 4.
`NC1=NC(=O)/C(=C\c2ccc(O)c([N+](=O)[O-])c2)S1` gave SUMO HTRF inh 0, CTSL1 counter 5, Neddylation inh -42 and UCH37 DUB inh 24*.
CCOC(=O)c1cc(NC(=O)c2cccs2)ccc1N1CCOCC1 was read as SUMO HTRF inh 25, CTSL1 counter -1, Neddylation inh 1 and UCH37 DUB inh 5.
`Cc1ccc([C@@H]2[C@@H]3C(=O)N(C)C(=O)[C@@H]3[C@]3(C)C(=O)N(Cc4ccccc4)CC(=O)N23)o1` gave SUMO HTRF inh -6, CTSL1 counter 0, Neddylation inh -14 and UCH37 DUB inh 25*.
For CN(c1ccc(C(=O)Nc2ccc3c(c2)OCO3)cc1)S(C)(=O)=O the results were SUMO HTRF inh -10, CTSL1 counter 17*, Neddylation inh -4 and UCH37 DUB inh 2.
Screening Cc1cccc(C)c1OCC(=O)N=Nc1c(O)[nH]c2ccc(Br)cc12 returned SUMO HTRF inh 59*, CTSL1 counter 0, Neddylation inh -12 and UCH37 DUB inh 6.
CCCCC/C(=N\NC(=O)Nc1ccccc1)c1ccccc1 was read as SUMO HTRF inh 4, CTSL1 counter 25* and Neddylation inh 0.
Screening NC(=O)c1ccccc1NS(=O)(=O)c1ccc2c(c1)OCCO2 returned SUMO HTRF inh 8, CTSL1 counter -1 and UCH37 DUB inh -42.
For O=C(CN1c2cccc3cccc(c23)S1(=O)=O)N1CCN(c2ccc(F)cc2)CC1 the results were Neddylation inh 36 and UCH37 DUB inh -31.
`Oc1ccc(Br)cc1-c1nc2cnccn2c1NC1CCCC1` gave SUMO HTRF inh 28, CTSL1 counter 10 and UCH37 DUB inh -31.
For CN(C)S(=O)(=O)c1cccc(NC(=S)NCCCn2ccnc2)c1 the results were SUMO HTRF inh 23, CTSL1 counter 17*, Neddylation inh -5 and UCH37 DUB inh 1.
Screening COc1cc(-c2nnn(CC(=O)N3CCOCC3)n2)cc(OC)c1OC returned SUMO HTRF inh 18, CTSL1 counter 30*, Neddylation inh -6 and UCH37 DUB inh 4.
`COC(=O)c1cc(OC)c(OC)cc1NCC(=O)Nc1ccc(OC)c(OC)c1` gave SUMO HTRF inh 18, CTSL1 counter 2, Neddylation inh 16 and UCH37 DUB inh -7.
For O=C(NN=Cc1ccccn1)c1ccco1 the results were UCH37 DUB inh 6.
CCOC(=O)C1=C(N)n2c(sc(=Cc3ccco3)c2=O)=C(C(=O)OC(C)C)C1c1ccco1 (stereo not given) was read as UCH37 DUB inh 9.
Screening COc1ccc(N2Cc3ccc(C(=O)N/N=C\c4ccc(O)cc4O)cc3C2)cc1 returned SUMO HTRF inh 66* and CTSL1 counter 2.
Screening CCN1/C(=C/C=C/c2oc3ccc4ccccc4c3[n+]2CC)Oc2ccc3ccccc3c21 returned SUMO HTRF inh 90*, CTSL1 counter 0 and UCH37 DUB inh 2.
Screening COc1cc(OC)c(/C=N/NC(=O)c2ccc(NC(C)=O)cc2)cc1Br returned SUMO HTRF inh 50*.
For COc1ccc(/C=C/c2nc3ccccc3c(=O)n2-c2cccc(C(=O)O)c2)cc1 the results were SUMO HTRF inh 3, CTSL1 counter 19*, Neddylation inh 8 and UCH37 DUB inh -3.
Screening Cc1nn(-c2ccccc2)c(Cl)c1C=NNC(=O)c1nn(C)cc1[N+](=O)[O-] returned UCH37 DUB inh 4.
`COCCN(CCOC)S(=O)(=O)c1ccc(C(=O)Nc2nc(C)c(C(C)=O)s2)cc1` gave SUMO HTRF inh -14, CTSL1 counter 20*, Neddylation inh 8 and UCH37 DUB inh 9.
For O=S(=O)(c1ccc2ccccc2c1)N1CCOCC1 the results were SUMO HTRF inh 8, CTSL1 counter 1, Neddylation inh -8 and UCH37 DUB inh 3.
For O=C(O)CCc1ccc(-c2ccc(F)cc2)n1CC1CCCO1 (stereo not given) the results were SUMO HTRF inh 22, CTSL1 counter 2, Neddylation inh 29 and UCH37 DUB inh -74.
Screening O=C(CCl)NN=C(c1ccccc1)c1ccccc1 returned SUMO HTRF inh 1, CTSL1 counter 37*, Neddylation inh -3 and UCH37 DUB inh 3.
Screening CCC(=O)Nc1ccc(N2CCCCC2)cc1 returned SUMO HTRF inh 4, CTSL1 counter -2, Neddylation inh -12 and UCH37 DUB inh 2.
For Cc1ccccc1-c1n[nH]c(=S)n1N=C/C=C/c1ccco1 the results were UCH37 DUB inh 10.
Screening CCCCCCCCCCCCCCCC[N+](C)(C)CCN(Cc1ccc(OC)cc1)c1ncccn1 returned CTSL1 counter 2, Neddylation inh 7 and UCH37 DUB inh 27*.
Screening O=C(Nc1nnc(-c2ccccc2)o1)c1nc2ccccc2s1 returned SUMO HTRF inh 74*, CTSL1 counter 7 and UCH37 DUB inh -205.
COc1cc(OC)c(/C=N/NC(N)=S)cc1Br was read as SUMO HTRF inh -2, CTSL1 counter 74* and Neddylation inh 26.
Screening CC1=Nc2cccc3cccc(c23)N1C returned SUMO HTRF inh 79*, CTSL1 counter -4, Neddylation inh -1 and UCH37 DUB inh 9.
CC1=CCC(C(=O)O)(C(=O)NN=Cc2cccs2)C(c2ccc([N+](=O)[O-])cc2)C1 (stereo not given) was read as UCH37 DUB inh 3.
`O=C(O)C1Nc2c(Cl)cc(Cl)cc2C2C=CCC12` (stereo not given) gave SUMO HTRF inh 49, CTSL1 counter -1, Neddylation inh -5 and UCH37 DUB inh 8.
For O=C(O)c1ccc(N/N=C/c2cn(Cc3ccccc3F)c3ccccc23)cc1 the results were SUMO HTRF inh 14, CTSL1 counter 7 and Neddylation inh 46*.
`COc1ccc(C2=NN(C(N)=S)C(c3ccccc3)C2)cc1` (stereo not given) gave SUMO HTRF inh -9, CTSL1 counter 55*, Neddylation inh -24 and UCH37 DUB inh 1.
Screening Cc1ccc(NC(=S)N2CCC(c3ccc(C)cc3)C2)cc1 (stereo not given) returned SUMO HTRF inh 5, CTSL1 counter 54*, Neddylation inh 2 and UCH37 DUB inh 2.
CN(C)Cc1c(C(=O)NN=Cc2cccc(OCc3c(F)cccc3Cl)c2)nnn1-c1nonc1N was read as UCH37 DUB inh 3.
For COc1ccccc1CNC(=O)CC(C)=NNC(=O)COc1ccc(C)cc1Br the results were UCH37 DUB inh 5.
